Activity calls are given as the source filed them. No cut-off for these calls is given here.
Tests used:
Prostaglandin E synthase = target: T1, Prostaglandin E synthase (Homo sapiens, UniProt O14684); assay: Inhibition of mPGES1-mediated PGE2 production in microsomes of IL-1beta stimulated human A549 cells preincubated for 15 mins by RP-HPLC analysis; format: cell-based
T1 sequence (O14684 whole entry): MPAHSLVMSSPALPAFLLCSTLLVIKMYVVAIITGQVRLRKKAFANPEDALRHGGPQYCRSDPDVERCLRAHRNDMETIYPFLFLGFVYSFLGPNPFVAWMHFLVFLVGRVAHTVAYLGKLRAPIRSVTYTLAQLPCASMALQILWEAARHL
In short: (§1)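 mPGES-1 source: microsomes of A549 cells treated 48 h with IL-1β 2 ng/mL, at 25−50 μg protein/mL in 0.1 M potassium phosphate pH 7.4 with 2.5 mM glutathione. Compound preincubation 15 min at 4 °C; PGH2 (20 μM final) for 1 min; FeCl2/citric acid stop with 11β-PGE2 internal standard. PGE2 by RP-HPLC.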

[1] = target: T2, Prostaglandin E synthase (Homo sapiens) (UniProt O14684); assay: Inhibition of mPGES1-mediated PGE2 formation in LPS-stimulated human monocytes preincubated for 15 mins before arachidonic acid substrate addition measured after 30 mins by UPLC-MS/MS analysis; format: cell-based
T2 sequence (whole entry): T1 sequence (O14684 whole entry)
In short: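 Fresh human monocytes (adherence-isolated, >85% CD14+; 5 × 10⁶/well) primed with LPS 1 μg/mL for 24 h. Washed, 15 min preincubation, then 2.5 μM A23187 plus 20 μM arachidonic acid for 30 min. Eicosanoids extracted and measured by UPLC-MS/MS, normalized to PGB1 as relative intensities. Two to three independent experiments.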

[2] = target: T2, Prostaglandin E synthase (Homo sapiens); assay: Inhibition of mPGES1-mediated PGE2 production in microsomes of IL-1beta stimulated human A549 cells assessed as residual activity preincubated at 10 uM for 15 mins by RP-HPLC analysis relative to control; format: cell-based; in short: as §1
[3] = target: T3, Polyunsaturated fatty acid 5-lipoxygenase (Homo sapiens, UniProt P09917); assay: Inhibition of human recombinant 5-LO expressed in Escherichia coli Bl21 (DE3) using arachidonic acid as substrate preincubated for 10 mins measured after 10 mins by RP-HPLC analysis
T3 sequence (P09917 whole entry): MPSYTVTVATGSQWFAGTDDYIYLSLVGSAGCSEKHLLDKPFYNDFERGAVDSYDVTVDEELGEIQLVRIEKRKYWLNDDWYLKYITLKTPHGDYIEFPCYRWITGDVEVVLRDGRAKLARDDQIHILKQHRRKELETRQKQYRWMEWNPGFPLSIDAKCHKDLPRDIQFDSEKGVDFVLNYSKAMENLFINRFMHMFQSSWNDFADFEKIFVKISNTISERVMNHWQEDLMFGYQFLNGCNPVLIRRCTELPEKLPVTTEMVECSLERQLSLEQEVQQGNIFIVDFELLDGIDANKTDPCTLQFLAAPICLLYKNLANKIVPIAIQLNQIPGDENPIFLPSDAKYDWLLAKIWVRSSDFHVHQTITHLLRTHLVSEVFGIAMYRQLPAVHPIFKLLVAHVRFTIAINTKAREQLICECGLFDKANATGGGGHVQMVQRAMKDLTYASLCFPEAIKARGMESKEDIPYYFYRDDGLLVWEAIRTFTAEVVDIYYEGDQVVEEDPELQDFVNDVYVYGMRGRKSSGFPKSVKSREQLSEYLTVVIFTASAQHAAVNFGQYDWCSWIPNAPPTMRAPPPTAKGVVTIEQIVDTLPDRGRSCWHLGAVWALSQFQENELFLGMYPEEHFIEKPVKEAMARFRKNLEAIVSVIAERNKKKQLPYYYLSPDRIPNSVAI
In short: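 5-LO expressed from pT3-5LO in E. coli BL21(DE3), semi-purified on ATP-agarose, diluted in PBS with 1 mM EDTA and 1 mM ATP. Preincubated with compound 10 min at 4 °C, then 30 s at 37 °C. Started with 2 mM CaCl2 plus 20 μM arachidonic acid; 10 min at 37 °C; ice-cold methanol stop. Three to four experiments.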

[4] = target: T3, Polyunsaturated fatty acid 5-lipoxygenase; assay: Inhibition of 5-LO in human neutrophils using arachidonic acid as substrate preincubated for 15 mins measured after 10 mins by HPLC analysis
In short: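 Fresh human neutrophils, 1 × 10⁷/mL in PBS pH 7.4 with 1 mM CaCl2 and 1 mg/mL glucose, preincubated 15 min at 37 °C. LTB4, its all-trans isomers and 5-H(P)ETE by HPLC.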

[5] = test system: Radical scavenging activity; assay: Antioxidant activity assessed as DPPH free radical scavenging activity at 10 uM after 30 mins […] by spectrophotometric analysis; format: functional
[6] = Aqueous stability of the compound in at 2 uM in 10 mM aqueous ammonium bicarbonate at pH 7.9 assessed as formation of trans-6-(4'-hydroxy-3'-methoxyphenyl)-2,4-dioxo-5-hexenal measured as residual amount of compound by reversed phase liquid chromatography-coupled mass spectrometry; format: physicochemical; settings: buffer, pH 7.9, 2 µM
In short: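 Compounds at 2 μM in 10 mM aqueous ammonium bicarbonate pH 7.9, incubated 30 min at 37 °C. Analysed by UPLC-MS on a C18 column, gradient acetonitrile/water with 0.07% formic acid, at 0.7 mL/min. Residual amount given as % of control; three to four independent experiments.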

[7] = target: T4, Prostaglandin G/H synthase 1 (Ovis aries) (UniProt P05979); assay: Inhibition of purified ovine COX-1 assessed as residual activity by measuring formation of 12-HHT from arachidonic acid preincubated at 10 uM for 5 mins before substrate addition measured after 5 mins by HPLC analysis relative to control
T4 sequence (whole entry): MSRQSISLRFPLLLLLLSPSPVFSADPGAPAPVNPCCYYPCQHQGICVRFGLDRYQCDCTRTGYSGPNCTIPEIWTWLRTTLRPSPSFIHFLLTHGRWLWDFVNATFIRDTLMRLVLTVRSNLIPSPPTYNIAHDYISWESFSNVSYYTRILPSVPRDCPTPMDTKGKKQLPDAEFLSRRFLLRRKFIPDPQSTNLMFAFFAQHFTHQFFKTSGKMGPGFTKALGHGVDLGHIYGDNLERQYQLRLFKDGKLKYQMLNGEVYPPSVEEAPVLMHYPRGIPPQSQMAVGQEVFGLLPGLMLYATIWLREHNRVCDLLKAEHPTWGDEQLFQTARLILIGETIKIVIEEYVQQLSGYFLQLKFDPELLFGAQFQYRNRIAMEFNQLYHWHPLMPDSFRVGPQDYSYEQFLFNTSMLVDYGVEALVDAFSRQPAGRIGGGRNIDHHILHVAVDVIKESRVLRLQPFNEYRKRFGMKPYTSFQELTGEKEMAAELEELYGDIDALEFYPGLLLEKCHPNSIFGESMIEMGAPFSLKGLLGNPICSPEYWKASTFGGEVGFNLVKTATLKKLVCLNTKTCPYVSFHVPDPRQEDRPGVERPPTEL
In short: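 Purified ovine COX-1 (50 units) in 100 mM Tris pH 8 with 5 mM glutathione, 5 μM hemoglobin and 100 μM EDTA. Preincubated 5 min at 4 °C then 1 min at 37 °C. 5 μM arachidonic acid added; 12-HHT extracted after 5 min and measured by HPLC. Residual activity at 10 μM, three independent experiments.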

[8] = target: T5, Polyunsaturated fatty acid lipoxygenase ALOX12 (Homo sapiens) (UniProt P18054); assay: Inhibition of 12-LO in human neutrophils assessed as residual activity relative to control; settings: values are per cent of control
T5 sequence (whole entry): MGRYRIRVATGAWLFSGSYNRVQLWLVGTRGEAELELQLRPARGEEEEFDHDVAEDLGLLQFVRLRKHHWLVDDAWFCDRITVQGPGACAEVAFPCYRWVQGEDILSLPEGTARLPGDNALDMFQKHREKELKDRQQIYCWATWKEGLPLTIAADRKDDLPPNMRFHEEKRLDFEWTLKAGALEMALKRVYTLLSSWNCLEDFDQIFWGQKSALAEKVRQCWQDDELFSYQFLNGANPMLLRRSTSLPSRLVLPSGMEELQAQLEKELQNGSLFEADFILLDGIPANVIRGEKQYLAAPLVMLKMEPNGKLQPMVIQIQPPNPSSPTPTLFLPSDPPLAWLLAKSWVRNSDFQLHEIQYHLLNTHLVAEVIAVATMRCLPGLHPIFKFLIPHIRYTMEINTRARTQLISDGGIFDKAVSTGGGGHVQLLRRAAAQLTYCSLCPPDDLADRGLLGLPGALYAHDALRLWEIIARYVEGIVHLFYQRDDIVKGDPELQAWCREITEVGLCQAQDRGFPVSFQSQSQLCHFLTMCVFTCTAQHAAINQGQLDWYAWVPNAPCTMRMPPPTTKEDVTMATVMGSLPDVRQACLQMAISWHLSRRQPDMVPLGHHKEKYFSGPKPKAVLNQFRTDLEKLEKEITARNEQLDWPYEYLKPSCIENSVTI

LNCaP = assay: Cytotoxicity against human LNCAP cells assessed as cell viability after 24 hrs by MTT assay; format: cell-based
In short: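 LNCaP seeded at 10⁴ cells/well and exposed 24 h. MTT added, then 4 h at 37 °C, 5% CO2, dark. Medium removed and formazan dissolved in DMSO; absorbance at 570 nm.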

PBMC = assay: Cytotoxicity against human PBMCs assessed as cell viability after 24 hrs by MTT assay; format: cell-based
In short: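 Human PBMC (2 × 10⁵/well), 24 h exposure. MTT then 4 h at 37 °C in darkness. Formazan solubilized with 10% SDS in 20 mM HCl; absorbance 550 nm. Viability relative to untreated cells; IC50 derived.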

[9] = target: T6, Prostaglandin G/H synthase 1 (Homo sapiens, UniProt P23219); assay: Inhibition of COX1-mediated […] in human platelets assessed as residual activity by measuring formation of 12-HHT from arachidonic acid preincubated at 10 uM for 5 mins measured after 5 mins by RP-HPLC analysis relative to control; values are per cent of control
[10] = target: T6, Prostaglandin G/H synthase 1; assay: Inhibition of COX1-mediated PGE2 production in human platelets assessed as residual activity by measuring formation of 12-HHT from arachidonic acid preincubated at 10 uM for 5 mins measured after 5 mins by RP-HPLC analysis relative to control
In short: (§2)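 Washed human platelets, 10⁸/mL in PBS pH 7.4 with 1 mM CaCl2: 5 min compound preincubation at room temperature, then 1 min at 37 °C. Arachidonic acid 5 μM added; 5 min at 37 °C. 12-HHT extracted and measured by RP-HPLC.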

[11] = target: T4, Prostaglandin G/H synthase 1 (Ovis aries); assay: Inhibition of purified ovine COX-1 assessed as residual activity by measuring formation of 12-HHT from arachidonic acid preincubated at 10 uM for 5 mins before substrate addition measured after 5 mins by HPLC analysis relative to control; values are per cent of control
[12] = target: T6, Prostaglandin G/H synthase 1; assay: Inhibition of COX1-mediated PGE2 production in human platelets assessed as formation of 12-HHT using arachidonic acid as substrate preincubated for 5 mins measured after 5 mins by RP-HPLC analysis; in short: as §2
Mus musculus [13] = assay: Antiinflammatory activity in zymosan-induced peritonitis CD1 mouse model assessed as suppression of MPO activity at 1 mg/kg, ip administered 30 mins before challenge measured 4 hrs post zymosan challenge relative to control; format: functional; settings: route intraperitoneal
In short: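 In male CD-1 mice (n = 5−11 per group), dose was given ip in 2% DMSO/saline 30 min before ip zymosan (2 mg/mL, 0.5 mL). Lavage 4 h later. Pelleted exudate cells disrupted; supernatant mixed with 0.167 mg/mL o-dianisidine and 0.0005% H2O2 in PBS, read kinetically by absorbance. U/mL from human neutrophil MPO calibration; % inhibition vs vehicle.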

Mus musculus [14] = assay: Antiinflammatory activity in zymosan-induced peritonitis CD1 mouse model assessed as suppression of neutrophil infiltration at 1 mg/kg, ip administered 30 mins before challenge measured 4 hrs post zymosan challenge relative to control; format: functional; settings: route intraperitoneal
In short: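 Zymosan peritonitis in male CD-1 mice (n = 5−11): ip dose in 2% DMSO/saline 30 min before ip zymosan. Peritoneal lavage with 3 mL cold PBS at 4 h. Exudate cells counted by light microscopy in a Burker chamber after trypan blue staining; % inhibition vs vehicle.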

Mus musculus [15] = assay: Antiinflammatory activity in zymosan-induced peritonitis CD1 mouse model assessed as suppression of LTB4 level at 1 mg/kg, ip administered 30 mins before challenge measured 4 hrs post zymosan challenge relative to control v

T6 sequence (P23219 whole entry): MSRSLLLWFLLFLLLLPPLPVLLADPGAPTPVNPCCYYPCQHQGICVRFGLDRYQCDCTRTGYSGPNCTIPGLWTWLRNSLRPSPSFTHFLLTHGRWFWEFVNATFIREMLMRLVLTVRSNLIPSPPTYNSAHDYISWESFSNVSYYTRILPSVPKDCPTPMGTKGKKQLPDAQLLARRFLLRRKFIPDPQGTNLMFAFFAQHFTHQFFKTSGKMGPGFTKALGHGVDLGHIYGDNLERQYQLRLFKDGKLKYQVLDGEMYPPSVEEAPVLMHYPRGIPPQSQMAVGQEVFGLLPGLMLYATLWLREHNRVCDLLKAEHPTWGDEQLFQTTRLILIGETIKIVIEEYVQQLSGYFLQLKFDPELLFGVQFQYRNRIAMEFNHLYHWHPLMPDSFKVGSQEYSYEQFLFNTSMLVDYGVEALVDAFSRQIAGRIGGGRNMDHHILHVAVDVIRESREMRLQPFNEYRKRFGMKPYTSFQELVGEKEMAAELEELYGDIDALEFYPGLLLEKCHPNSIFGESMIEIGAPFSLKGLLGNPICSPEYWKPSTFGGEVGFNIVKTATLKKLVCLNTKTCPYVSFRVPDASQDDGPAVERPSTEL

| Compound | IC50 [3] | IC50 [4] | Activity [5] | Stability [6] | inhibition [7] | residual activity [8] | IC50 (LNCaP) | IC50 (PBMC) | further results |
| --- | --- | --- | --- | --- | --- | --- | --- | --- | --- |
| Clc1ccccc1-c1nc2c3ccccc3c3ccccc3c2[nH]1 |  |  |  |  |  |  |  |  | IC50 (Prostaglandin E synthase; read-out: IC50): 0.02 µM; inhibition [1]: Active |
| COc1cc(/C=C/C(=O)/C=C/c2cc(F)c(O)c(OC)c2)cc(F)c1O | 0.6 µM | 8.1 µM | 80.5% | Unstable | inactive | 67.7% | 25.1 µM | > 50 µM | Activity [2]: 58.8%; residual activity [9]: 65.2% |
| COc1cc(CCC(=O)CC(=O)CCc2cc(CCC(C)C)c(O)c(OC)c2)cc(CCC(C)C)c1O | 0.4 µM | 2.9 µM | 71.9% | 87.4% |  | 76.4% | > 50 µM | > 50 µM | IC50 (Prostaglandin E synthase; a549): Not Active; inhibition [10]: inactive; residual activity [11]: 82.7% |
| COc1cc(/C=C/C(=O)CC(=O)/C=C/c2cc(F)c(O)c(OC)c2)cc(F)c1O | 0.4 µM | 10 µM | 61.4% | Unstable | inactive | 69.7% | > 50 µM | > 50 µM | IC50 (Prostaglandin E synthase; read-out: IC50): 8.7 µM; IC50 [12]: 7.5 µM |
| O=C1O[C@H]([C@@H](O)CO)C(O)=C1O |  |  | 20.4% |  |  |  |  |  |  |
| CC(C)c1ccc2c(c1)c(SC(C)(C)C)c(CC(C)(C)C(=O)O)n2Cc1ccc(Cl)cc1 |  |  |  |  |  |  |  |  | inhibition in vivo at 1 mg/kg (Mus musculus [13]): 41%; inhibition in vivo at 1 mg/kg (Mus musculus [14]): 41%; inhibition in vivo at 1 mg/kg (Mus musculus [15]): 63% |
| COc1ccc2c(c1)c(CC(=O)O)c(C)n2C(=O)c1ccc(Cl)cc1 |  |  |  |  |  |  |  |  | residual activity [11]: 25% |
| COc1cc(/C=C/C(=O)CC(=O)/C=C/c2cc(CCC(C)C)c(O)c(OC)c2)cc(CCC(C)C)c1O | 2.8 µM | 80.2 µM | 64.3% | Unstable | inactive | 75.7% |  |  | Activity [2]: 71.7%; inhibition [10]: inactive |
